Sampled rows, rich in hits. Any-hit rate of the full collection: about 3.5%.
MrgX1 antag: antagonists of human MrgX1 receptor; B-score at 10 µM; MRGX1-HEK293 calcium flux, Fluo-4, BAM8-22 antagonism; hits give low values; 310,000 compounds, 1.3% hits;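 active means calcium-response B-score plate-corrected more than 3 library SD below zero, starting fluorescence within 5 deviations, no agonist response on first addition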;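 further: peak minus trough fluorescence over baseline after final BAM8-22 challenge near maximal dose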
Target sequence (Q96LB2 whole entry, looked up): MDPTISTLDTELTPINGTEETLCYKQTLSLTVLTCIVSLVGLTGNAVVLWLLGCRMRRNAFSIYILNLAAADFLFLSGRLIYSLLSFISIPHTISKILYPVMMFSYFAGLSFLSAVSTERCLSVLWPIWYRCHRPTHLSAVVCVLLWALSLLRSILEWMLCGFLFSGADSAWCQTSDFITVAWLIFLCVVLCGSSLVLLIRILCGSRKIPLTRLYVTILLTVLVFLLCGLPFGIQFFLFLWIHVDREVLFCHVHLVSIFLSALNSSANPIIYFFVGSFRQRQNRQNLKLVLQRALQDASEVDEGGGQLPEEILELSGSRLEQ
MrgX1 agonist: agonists of human MrgX1 receptor; B-score at 10 µM; MrgX1-HEK293 cells, Fluo-4 calcium fluorescence, agonist mode; hits give high values; 310,000 compounds, 0.44% hits;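 active means calcium response B-score plate-corrected fluorescence ratio at least 3 library SD, with starting fluorescence B-score inside 5 SD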
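Material: MrgX1-expressing HEK293 cells; input: 15,000 cells per well; doses: test compound given as first of three sequential additions; schedule: overnight plating before 1 h dye loading; technique: Fluo-4 NW calcium-flux fluorescence, kinetic read; evaluation: baseline-normalised fluorescence change ratio, B-scored; control set: plate-wise positive and negative controls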
RGS4 inh: inhibitors of human RGS4; AID 463165; 310,000 compounds, 0.45% hits; P49798; HEK293 M3R/RGS4 inducible, Fluo-4 calcium flux; hits give high values; triggered by carbachol at its EC20; B-score at 10 µM;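 active means B-score, a plate-corrected calcium signal, over three deviations above library mean, with baseline fluorescence within five deviations of library mean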;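 further: RGS4 expression induced by doxycycline in cells with stable M3 receptor; B-score is computed from the integrated fluorescence ratio over baseline after carbachol; higher B-score means a larger calcium signal and so more RGS4 inhibition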
Target sequence (P49798 whole entry, looked up): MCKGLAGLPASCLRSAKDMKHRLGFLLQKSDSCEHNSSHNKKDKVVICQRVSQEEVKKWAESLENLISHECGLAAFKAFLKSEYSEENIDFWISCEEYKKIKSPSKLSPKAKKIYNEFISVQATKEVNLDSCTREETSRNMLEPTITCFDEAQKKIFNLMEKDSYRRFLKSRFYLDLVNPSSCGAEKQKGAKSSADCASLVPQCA
MrgX1 allo act: allosterically activates human MrgX1 receptor signaling; Q96LB2; MrgX1-HEK293, Fluo-4 calcium flux, FDSS; hits give high values; B-score at 10 µM; 310,000 compounds, 0.63% hits; AID 588675;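 active means plate-corrected calcium response at least 3 library SD above typical, normal starting fluorescence, not activating the receptor alone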;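 further: compound read alongside a low EC10 to EC30 dose of BAM8-22 agonist; peak minus trough fluorescence over baseline measured at the second addition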
RGS4 pot: RGS4 potentiation or activation; HEK293 M3R/inducible RGS4, carbachol calcium flux Fluo4; hits give low values; B-score at 10 µM; AID 463111; 310,000 compounds, 0.92% hits;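 active means B-score of the integrated calcium signal more than 4 SD below the library mean, with starting fluorescence not abnormally high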;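 further: negative B-score means reduced calcium response which marks RGS4 activation or potentiation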
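test system = HEK293 cells with stable M3R and inducible RGS4 | schedule = recording 10 s baseline at 1 Hz, 100 s post-agonist | technique = Fluo4-AM (2 µM) calcium-flux fluorescence, kinetic read | measure = Agonist-evoked peak-minus-minimum fluorescence over baseline, integrated ratio, B score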
MrgX1 antag conf: reconfirmed antagonist of human MrgX1 receptor signaling. shares compounds with MrgX1 antag. remaining BAM8-22 calcium response % of control (hits give low values), % at 10 µM. MrgX1-HEK293, BAM8-22 calcium flux, Fluo-4; hits give low values. 2,300 compounds, 19% hits;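 active means remaining agonist calcium response no higher than 100% minus 3 SD of agonist-only control wells, with starting fluorescence near control levels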;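 further: agonist BAM8-22 given at a near maximal EC90 to ECmax level; peak minus minimum fluorescence divided by baseline after agonist addition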
HEK293 Ca flux: counter-screen for MrgX1 antagonists: effect in parental HEK293 cells. 4,000 compounds, 2% hits. fluorescence ratio F(max-min)/F0 at 10 µM. Fluo-4 calcium fluorescence, FDSS. AID 624111. shares compounds with MrgX1 antag;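 active means duplicate-averaged calcium fluorescence ratio at least three times the standard deviation of buffer wells, a nonspecific response in parental cells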
HEK293 Ca counter: activity in parental HEK293 cells without MrgX1 | shares compounds with MrgX1 antag | parental HEK293 calcium flux, Fluo-4 fluorescence ratio; hits give high values | fluorescence ratio F(max-min)/F0 at 10 µM | 4,000 compounds, 0.4% hits | AID 624114;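 active means calcium fluorescence ratio, averaged over duplicates, at least 3 SD of the buffer-well ratio, meaning a nonspecific response in receptor-free cells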;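 further: untransfected parental HEK293 lacking MrgX1 used as counterscreen for MrgX1 allosteric activators; fluorescence change taken during the second addition on a kinetic imager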
HEK293 Ca cntr2: MrgX1 activator counter-screen hit in parental HEK293 cells; fluorescence ratio F(max-min)/F0 at 10 µM; 4,000 compounds, 8.7% hits; shares compounds with MrgX1 antag; AID 624115; Fluo-4 calcium fluorescence (FDSS); hits give high values;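 active means calcium fluorescence ratio at least three times the spread of buffer wells, meaning a non-specific response in parental cells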
Numbers without * were called inactive; i = inactive; nt = not tested or not shown.

SMILES | MrgX1 antag | MrgX1 agonist | RGS4 inh | MrgX1 allo act | RGS4 pot | MrgX1 antag conf | HEK293 Ca flux | HEK293 Ca counter | HEK293 Ca cntr2
CC(C)Nc1ncnc2c1cnn2-c1ccccc1 | -4.9* | i | i | i | i | i | i | i | i
CC1CN(C(=O)c2c(Br)cnn2C)CC(C)O1 (stereo not given) | i | i | i | i | i | nt | nt | nt | nt
O=C(Nc1ccc2c(c1)OCCO2)c1cc(-c2ccccc2)nc2ccccc12 | -5* | i | i | i | i | i | i | i | i
CCOc1ccc(N2CC(NC(=O)c3ccc4ccccc4c3)CC2=O)cc1 (stereo not given) | i | i | i | i | i | nt | nt | nt | nt
CC(=O)c1ccc(-c2ccc(C(=O)NCC3CCCO3)o2)cc1 (stereo not given) | i | i | i | i | i | nt | nt | nt | nt
O=C(NCc1cccc(Cl)c1)C1CCC(=O)N(CCN2CCOCC2)C1 (stereo not given) | i | i | i | i | i | nt | nt | nt | nt
CCCCC(=O)Nc1ccc(C(=O)N(CC)c2ccccc2C)cc1 | -7* | i | i | i | i | i | i | i | i
O=C(NCc1cccnc1)c1cc2nc(-c3ccc4c(c3)OCO4)cc(C(F)(F)F)n2n1 | i | i | i | i | i | nt | nt | nt | nt
Cn1cc(/C=C2\SC(=S)N(NC(=O)c3ccccc3Cl)C2=O)c2ccccc21 | i | i | nt | i | nt | nt | nt | nt | nt
CCOC(=O)COc1cc([N+](=O)[O-])cc2cccnc12 | i | i | i | i | i | nt | nt | nt | nt
CCOC(=O)Cc1csc(NS(=O)(=O)Cc2ccccc2)n1 | -12* | i | i | i | i | i | i | i | i
CC(C)CNC(=O)c1cccc(NC(=O)Cc2ccc(Cl)cc2)c1 | -5.5* | i | i | i | i | i | i | i | i
O=C(O)c1ccn2c(C(=O)c3ccccc3)c(-c3ccccc3)cc2c1 | i | i | i | i | i | nt | nt | nt | nt
Cc1cc(NC(=O)C2CC(=O)N(c3ccccc3)C2)no1 (stereo not given) | -4.6* | i | i | i | i | 85%* | i | i | i
CCCCC[n+]1cccc2c3ccccc3ccc21 | i | i | i | i | i | nt | nt | nt | nt
Cc1ccc2c(c1)nnn2C1CCN(S(=O)(=O)c2ccc(C(=O)N(C)C)cc2)CC1 | -7* | i | i | i | i | i | i | i | i
CCCCNC(=S)Nc1cccc(C(C)=O)c1 | i | i | i | i | i | nt | nt | nt | nt
COc1ccc(OC)c(-n2c(-c3ccccc3)n[nH]c2=S)c1 | -5.2* | i | i | i | i | i | i | i | i
CN(C)c1ccc(C2N(c3ccc(Cl)cc3)C(=O)C3CCCN32)cc1 (stereo not given) | -6* | i | i | i | i | i | i | i | i
COc1cc(/C=C2\NC(=S)N(C)C2=O)ccc1O | i | i | i | i | i | nt | nt | nt | nt
COc1cc(C2OC(=O)C3C(c4ccc(OC(C)=O)c(OC)c4)OC(=O)C23)ccc1OC(C)=O (stereo not given) | i | i | i | i | i | nt | nt | nt | nt
C#CCOCCOCCOCCNc1nc(N2CCN(C(=O)CCCCCCCCCCNC(=O)[C@H]([C@@H](C)CC)n3cc(CCCCN=C(N)N)nn3)CC2)nc(N2CCN(C(=O)CCCCCCCCCCNC(=O)[C@@H]([C@H](C)O)n3cc(C)nn3)CC2)n1 | i | i | nt | i | nt | nt | nt | nt | nt
CC(CN1CCOCC1)OC(=O)c1ccc2c(c1)OCCO2 (stereo not given) | i | i | i | i | i | nt | nt | nt | nt
COc1ccc(CNc2nc3nc(C)c(Cl)c(=O)n3[nH]2)cc1OC | -5.9* | i | i | i | i | i | i | i | i
O=C(O)CC1(CC(=O)NCc2ccc(Cl)cc2)CCCCC1 | i | i | i | i | i | nt | nt | nt | nt
SMILES | MrgX1 antag | MrgX1 agonist | RGS4 inh | MrgX1 allo act | RGS4 pot | MrgX1 antag conf | HEK293 Ca flux | HEK293 Ca counter | HEK293 Ca cntr2
Cc1nn(C)c(C)c1NS(=O)(=O)c1cccc(Br)c1 | -4.7* | i | i | i | i | i | i | i | i
Cc1cccc(NS(=O)(=O)c2cc(C(=O)OCC(=O)Nc3cc(C)on3)ccc2C)c1 | -5* | i | i | i | i | i | i | i | i
CC(=O)OCCN1CCN(C(=O)CN2C(=O)NC(c3ccccc3)(c3ccccc3)C2=O)CC1 | i | i | i | i | i | nt | nt | nt | nt
CCc1ccccc1NC(=O)CSc1nnc(-c2ccco2)n1N | -6.7* | i | i | i | i | i | i | i | i
COc1cccc(C2=CC(c3cccs3)n3nnnc3N2)c1 (stereo not given) | -5.5* | i | i | i | i | 84%* | i | i | i
CC(C)(C)c1csc(N/N=C/c2ccc(O)cc2)n1 | i | i | i | i | i | nt | nt | nt | nt
C=CCc1cccc(CNc2cnc3ccccc3c2)c1O | -6.6* | i | i | i | i | 82%* | i | i | i
O=C(Nc1ccncc1)Nc1ccncc1 | i | i | i | i | i | nt | nt | nt | nt
O=c1[nH][nH]c(-c2ccccc2)c1C=Nc1ccc(C(F)(F)F)cc1 | i | i | i | i | i | nt | nt | nt | nt
C=CCn1c(-c2ccc(OC)c(OC)c2)n[nH]c1=S | i | i | i | i | i | nt | nt | nt | nt
CCCCC(=O)Nc1cccc(NC(=O)c2cccnc2Cl)c1 | i | i | i | i | i | nt | nt | nt | nt
CC1CCCN(C2(O)C(=O)Nc3ccc([N+](=O)[O-])cc32)C1 (stereo not given) | i | i | i | i | i | nt | nt | nt | nt
CCc1cc(=O)[nH]c(SCc2ccc(C)cc2)n1 | -4.7* | i | i | i | i | i | i | i | i
COC(=O)CCC(=O)Nc1cccc(Cl)c1 | -5.4* | i | i | i | i | 84%* | i | i | i
